pIC50: −log10 of the molar value. Activity calls are given as the source filed them. The calls are words filed in the database; no cut-off is given here.
Key:
Cryptosporidium hominis [1] = experiment: Inhibition of Cryptosporidium hominis thymidylate synthase assessed as H2F formation at 500 uM preincubated for 30 mins followed by addition of radiolabelled CH2H4F and dUMP by HPLC-coupled flow scintillation analysis relative to control
Outline: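 Bifunctional C. hominis TS-DHFR is preincubated with compound for 30 min, then dUMP and radiolabelled CH2H4F are added to start the reaction. TS turnover of CH2H4F to H2F is followed by HPLC with radioactivity flow detection, and results are expressed as % inhibition.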

Cryptosporidium hominis [2] = experiment: Inhibition of Cryptosporidium hominis dihydrofolate reductase assessed as H4F formation at 500 uM preincubated for 30 mins followed by addition of radiolabelled H2F and dUMP by HPLC-coupled flow scintillation analysis relative to control
Outline: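 DHFR activity of bifunctional C. hominis TS-DHFR uses a radiometric assay. Conversion of radiolabelled H2F to H4F is followed by HPLC, and % inhibition is reported. The assay is run as a counter-screen for compound aggregation and nonspecific effects.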

[3] = target: Thymidylate synthase (TS) (Homo sapiens, UniProt P04818); experiment: Inhibition of human TS at 500 uM relative to control; details: human thymidylate synthase enzyme (single protein)
Thymidylate synthase (TS), sequence (P04818 whole entry): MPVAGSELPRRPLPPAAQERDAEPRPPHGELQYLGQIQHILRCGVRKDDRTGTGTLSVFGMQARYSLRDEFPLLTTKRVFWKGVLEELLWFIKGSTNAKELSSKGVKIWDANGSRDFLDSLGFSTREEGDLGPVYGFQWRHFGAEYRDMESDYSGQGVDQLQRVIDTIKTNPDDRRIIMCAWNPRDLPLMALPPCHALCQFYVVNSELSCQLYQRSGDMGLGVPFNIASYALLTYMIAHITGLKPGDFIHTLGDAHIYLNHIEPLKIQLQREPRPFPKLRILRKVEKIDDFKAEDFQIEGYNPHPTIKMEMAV
Outline: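 Human TS enzyme is incubated with compound in the absence of dUMP, then TS activity is measured.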

[4] = Inhibition of Cryptosporidium hominis thymidylate synthase assessed as H2F formation preincubated for 30 mins followed by addition of radiolabelled CH2H4F and inactive dUMP by HPLC-coupled flow scintillation analysis
[5] = Selectivity index, ratio of inhibition of human TS to inhibition of Cryptosporidium hominis thymidylate synthase-dihydrofolate reductase
[6] = Inhibition of Cryptosporidium hominis thymidylate synthase assessed as H2F formation preincubated for 30 mins followed by addition of radiolabelled CH2H4F and active dUMP by HPLC-coupled flow scintillation analysis

SMILES | inhibition (Cryptosporidium hominis [1]) | further results
COc1cc(NC(=O)NCc2cccnc2)cc(C(F)(F)F)c1 | 46% | 
OC(CNCc1ccc2c(c1)OCO2)COc1ccc(-c2ccccc2)cc1 (centres undefined) | 87% | inhibition (Cryptosporidium hominis [2]): 26%
OC(CNCc1ccc2c(c1)OCO2)COc1ccc(Cl)c(Cl)c1 (centres undefined) | 83% | inhibition (Cryptosporidium hominis [2]): 60%
COc1ccccc1OCC(O)CNCc1ccc2c(c1)OCO2 (centres undefined) | < 5% | 
COc1ccc(Cn2c(=O)c3[nH]cnc3n(-c3cccc([S+](C)[O-])c3)c2=O)cc1 (centres undefined) | < 5% | 
Cc1ccccc1-n1c(=O)n(Cc2ccc(C(=O)O)cc2)c(=O)c2[nH]cnc21 | < 5% | 
O=C(O)CCC(=O)Nc1ccc(S(=O)(=O)Nc2ccc(C(F)(F)F)cc2)cc1 | inactive | 
COc1cc(C(=O)O)ccc1OCC(O)CNCc1ccc2c(c1)OCO2 (centres undefined) | < 5% | 
CC(C)(CC(=O)O)CC(=O)NCc1c(Cl)cccc1Oc1ccccc1 | inactive | 
Cc1ccc(C)c(OCC(O)CNCc2ccc3c(c2)OCO3)c1C (centres undefined) | 48% | 
CCCCNC1N=C(c2ccccc2)c2ccccc2N(C)C1=O (centres undefined) | 15% | 
Cc1ccc(OCC(O)CNCc2ccc3c(c2)OCO3)cc1C (centres undefined) | 55% | 
CCOC(=O)CNC(=O)CSc1nc2ccccc2c(=O)[nH]1 | inactive | 
OC(CNCc1ccc2c(c1)OCO2)CSc1ccccc1 (centres undefined) | 34% | 
OC(CNCc1ccc2c(c1)OCO2)COc1ccc(Br)cc1 (centres undefined) | 26% | 
OC(CNCc1ccc2c(c1)OCO2)CSc1cccs1 (centres undefined) | 43% | 
OC(CNCc1ccc2c(c1)OCO2)COc1ccc(F)cc1 (centres undefined) | 7% | 
COc1cc(C(C)=O)ccc1OCC(O)CNCc1ccc2c(c1)OCO2 (centres undefined) | 20% | 
OC(CNCc1ccc2c(c1)OCO2)COc1ccc(-c2csnn2)cc1 (centres undefined) | 76% | inhibition (Cryptosporidium hominis [2]): 6%
Cc1cc(Cl)cc(Br)c1OCC(O)CNCc1ccc2c(c1)OCO2 (centres undefined) | 83% | inhibition at 500 µM [3]: 50%; inhibition (Cryptosporidium hominis [2]): 19%; pIC50 [4]: 3.76; Ratio [5]: 2; pIC50 [6]: 3.52
CC(=O)c1ccc(OCC(O)CNCc2ccc3c(c2)OCO3)cc1 (centres undefined) | 55% | 

Reference: ChEMBL document CHEMBL4622933, “Targeting the TS dimer interface in bifunctional Cryptosporidium hominis TS-DHFR from parasitic protozoa: Virtual screening identifies novel TS allosteric inhibitors” (Bioorg Med Chem Lett, 2020)
